In ChEMBL document CHEMBL4024779, “Novel Terminal Bipheny-Based Diapophytoene Desaturases (CrtN) Inhibitors as Anti-MRSA/VISR/LRSA Agents with Reduced hERG Activity” (J Med Chem, 2018):
Residue numbers refer to the chain shown, from its start. Calls of active or inactive are those of the source. No cut-off for these calls is given here.

Columns and labels:
[1] = Tmax in mouse at 10 mg/kg, po administered as single dose by LC-MS/MS analysis; type: ADME, organism-based; details: in vivo
Staphylococcus aureus [2] = assay: In vivo anti-virulence activity against Staphylococcus aureus Newman infected in BALB/c mouse model assessed as reduction in bacterial load in heart at 0.4 mg bid for 3.5 days administered orally 6 hrs post infection by serial dilution method relative to vancomycin; type: functional; parameters: scale not given: the % may be the effect or the level left
How it was run: (§1)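 Mice got 3.1 × 10^7 CFU S. aureus Newman by retro-orbital injection. Oral compound was given b.i.d. for 3.5 d, starting 6 h after infection. […] Log10 CFU was counted per kidney and per heart.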

Staphylococcus aureus [3] = assay: In vivo anti-virulence activity against methicillin-resistant Staphylococcus aureus Mu50 infected in BALB/c mouse model assessed as reduction in bacterial load in heart at 0.05 mg bid for 3.5 days administered intraperitoneally 6 hrs post infection by serial dilution method; type: functional; parameters: scale not given: the % may be the effect or the level left
How it was run: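 Mice were challenged with 1.3 × 10^9 CFU Mu50. Compound was given intraperitoneally, either 24 h before or 6 h after infection. Log10 CFU was counted in kidneys and hearts.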

Cytochrome P450 2C9 = Cytochrome P450 2C9 (Homo sapiens, UniProt P11712); assay: Inhibition of CYP2C9 in human liver microsomes using diclofenac as substrate upto 10 uM after 10 mins in presence of NADPH by LC-MS/MS analysis; type: ADME
Sequence of Cytochrome P450 2C9 (P11712 whole entry): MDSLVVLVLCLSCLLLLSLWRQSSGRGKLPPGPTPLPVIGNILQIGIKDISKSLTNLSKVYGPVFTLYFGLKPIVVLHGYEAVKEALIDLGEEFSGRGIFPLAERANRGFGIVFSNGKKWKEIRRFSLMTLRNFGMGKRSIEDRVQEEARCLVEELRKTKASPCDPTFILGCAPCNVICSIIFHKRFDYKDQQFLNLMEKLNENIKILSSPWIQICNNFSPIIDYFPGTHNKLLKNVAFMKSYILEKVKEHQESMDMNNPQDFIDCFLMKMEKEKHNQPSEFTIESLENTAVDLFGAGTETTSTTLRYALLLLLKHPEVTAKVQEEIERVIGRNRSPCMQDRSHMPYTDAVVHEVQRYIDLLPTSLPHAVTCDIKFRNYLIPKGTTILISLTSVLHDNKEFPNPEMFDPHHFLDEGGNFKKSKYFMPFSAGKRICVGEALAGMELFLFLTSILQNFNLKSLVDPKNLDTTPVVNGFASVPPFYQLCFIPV

Staphylococcus aureus [4] = assay: In vivo anti-virulence activity against Staphylococcus aureus Mu50 infected in BALB/c mouse model assessed as reduction in bacterial load in kidney at 0.2 mg bid for 3.5 days administered orally 6 hrs post infection by serial dilution method relative to control; type: functional, organism-based
How it was run: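 Mice were infected by retro-orbital injection with Mu50 (4.6 × 10^9 CFU) or NRS271 (3.5 × 10^8 CFU). Oral compound was given b.i.d. for 3.5 d, starting 6 h after infection. Log10 CFU was counted per kidney and per heart.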

Cytochrome P450 2C19 = Cytochrome P450 2C19 (Homo sapiens, UniProt P33261); assay: Inhibition of CYP2C19 in human liver microsomes using mephenytoin as substrate upto 10 uM after 45 mins in presence of NADPH by LC-MS/MS analysis; type: ADME
Sequence of Cytochrome P450 2C19 (P33261 whole entry): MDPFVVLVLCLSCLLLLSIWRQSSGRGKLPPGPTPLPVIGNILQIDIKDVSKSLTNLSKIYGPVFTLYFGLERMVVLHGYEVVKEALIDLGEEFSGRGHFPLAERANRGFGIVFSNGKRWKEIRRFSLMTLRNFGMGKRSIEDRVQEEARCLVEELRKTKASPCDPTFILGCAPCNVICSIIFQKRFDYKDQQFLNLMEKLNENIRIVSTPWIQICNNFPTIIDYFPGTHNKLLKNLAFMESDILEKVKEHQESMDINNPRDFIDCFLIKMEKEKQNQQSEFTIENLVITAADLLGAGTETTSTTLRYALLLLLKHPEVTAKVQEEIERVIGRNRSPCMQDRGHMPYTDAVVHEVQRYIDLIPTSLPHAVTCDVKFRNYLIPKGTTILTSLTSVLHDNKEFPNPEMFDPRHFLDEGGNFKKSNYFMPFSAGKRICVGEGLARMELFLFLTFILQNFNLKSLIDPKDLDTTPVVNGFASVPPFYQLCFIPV

Rattus norvegicus = assay: Toxicity in Sprague-Dawley rat at 60 to 1000 mg/kg, po administered as single dose assessed as mortality measured immediately post administration; type: organism-based; details: in vivo
How it was run: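 Rats, 30 in total, randomised into three groups. Each received a single oral dose of 60, 250 or 1000 mg/kg on day 1. Poisoning symptoms, mortality, behaviour, water and food consumption and body weight monitored immediately and over 2 weeks.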

[5] = molecular target: T1, 4,4'-diapophytoene desaturase (4,4'-diaponeurosporene-forming) (Staphylococcus aureus (strain Mu50 / ATCC 700699)) (UniProt Q99R76); details: Staphylococcus aureus subsp. aureus Mu50; 1 uM
T1 sequence (whole entry): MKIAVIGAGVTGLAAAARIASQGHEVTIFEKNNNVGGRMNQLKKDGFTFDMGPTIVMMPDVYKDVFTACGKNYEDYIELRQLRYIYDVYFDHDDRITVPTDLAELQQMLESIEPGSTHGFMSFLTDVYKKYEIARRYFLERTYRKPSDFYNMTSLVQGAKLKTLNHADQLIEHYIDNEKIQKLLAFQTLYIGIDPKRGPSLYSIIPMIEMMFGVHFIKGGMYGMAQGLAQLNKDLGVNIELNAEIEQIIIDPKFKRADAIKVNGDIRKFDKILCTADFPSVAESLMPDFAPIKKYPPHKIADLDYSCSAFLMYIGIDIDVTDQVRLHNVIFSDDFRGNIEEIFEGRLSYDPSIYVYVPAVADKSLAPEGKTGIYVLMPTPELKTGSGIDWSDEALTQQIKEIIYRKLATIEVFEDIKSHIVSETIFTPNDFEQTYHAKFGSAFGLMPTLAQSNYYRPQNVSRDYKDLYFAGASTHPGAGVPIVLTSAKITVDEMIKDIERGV

Staphylococcus aureus [6] = assay: In vivo anti-virulence activity against methicillin-resistant Staphylococcus aureus NF65Y infected in BALB/c mouse model assessed as reduction in bacterial load in heart at 0.1 mg bid for 3.5 days administered intraperitoneally 6 hrs post infection by serial dilution method relative to vancomycin; type: functional, organism-based
How it was run: (§2)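 Mice infected retro-orbitally with S. aureus NF65Y (3.5 × 10^8 CFU) or XN108 (2.1 × 10^8 CFU). Test compound given i.p. b.i.d. starting 6 h post-infection. […] Log10 CFU per kidney and heart counted. Two-tailed Mann−Whitney test.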

Staphylococcus aureus [7] = assay: In vivo anti-virulence activity against methicillin-resistant Staphylococcus aureus NF65Y infected in BALB/c mouse model assessed as reduction in bacterial load in kidney at 0.1 mg bid for 3.5 days administered intraperitoneally 6 hrs post infection by serial dilution method relative to vancomycin; type: functional, organism-based; how it was run: as §2
[8] = AUC (0 to 24 hrs) in mouse at 10 mg/kg, po administered as single dose by LC-MS/MS analysis; type: ADME, organism-based; parameters: time < 24 hr, dose 10 mg/kg, route oral; details: in vivo
[9] = molecular target: T2, 4,4'-diapophytoene desaturase (4,4'-diaponeurosporene-forming) (Staphylococcus aureus (strain MW2)) (UniProt Q8NUQ6); details: Staphylococcus aureus subsp. aureus MW2; USA400; 1 uM
T2 sequence (whole entry): T1 sequence (whole entry) with R500Q

Staphylococcus aureus [10] = assay: In vivo anti-virulence activity against Staphylococcus aureus Newman infected in BALB/c mouse model assessed as reduction in bacterial load in kidney at 0.1 mg bid for 3.5 days administered orally 6 hrs post infection by serial dilution method relative to control; type: functional; parameters: scale not given: the % may be the effect or the level left; how it was run: as §1
Staphylococcus aureus [11] = assay: In vivo anti-virulence activity against methicillin-resistant Staphylococcus aureus LRSA56 infected in BALB/c mouse model assessed as reduction in bacterial load in kidney at 0.1 mg bid for 3.5 days administered intraperitoneally 6 hrs post infection by serial dilution method relative to control; type: functional; parameters: scale not given: the % may be the effect or the level left
How it was run: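 Mice were infected by retro-orbital injection with LRSA56 (5.0 × 10^7 CFU) or LRSA202 (7.0 × 10^7 CFU). Compound was given intraperitoneally 6 h after infection. […] Log10 CFU was counted in kidneys and hearts, with groups compared by two-tailed Mann-Whitney test.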

[12] = Inhibition of CrtN in methicillin-resistant Staphylococcus aureus LRSA56 assessed as reduction in staphyloxanthin levels after 48 hrs by spectrophotometric method-based pigment inhibition assay

Structure (SMILES): CN(C/C=C/c1ccc(-c2ccccc2)cc1)Cc1coc2ccccc12.Cl
- Tmax [1]: 2 h
- Activity (Staphylococcus aureus [2]): >55.3%
- Activity (Staphylococcus aureus [3]): >99.8%
- IC50 (Cytochrome P450 2C9): > 10 µM
- Activity (Staphylococcus aureus [4]): Active
- IC50 (Cytochrome P450 2C19): > 10 µM
- Activity (Rattus norvegicus): Non-Toxic
- Survival [5]: 2.7%
- Activity (Staphylococcus aureus [6]): Active
- Activity (Staphylococcus aureus [7]): Active
- AUC(0-t) at 24 h [8]: 4530 ng·h/mL
- Survival [9]: 2.3%
- Activity (Staphylococcus aureus [10]): 90%
- Activity (Staphylococcus aureus [11]): >83%
- IC50 [12]: 0.0018 µM
